In ChEMBL document CHEMBL4118021, “Studies of TAK1-centered polypharmacology with novel covalent TAK1 inhibitors” (Bioorg Med Chem, 2017):
Activity calls are given as the source filed them. No cut-off for these calls is given here.

How the values were obtained:
Format in all cases: cell-based
[1] = target: Tyrosine-protein kinase Fyn (Homo sapiens) (UniProt P06241); experiment: Inhibition of FYN in human SKCO1 cells at 1 uM after 4 hrs using biotin labeled VAIKTLKPGTMSPESFLEEAQIMK probe by mass-spectrometric analysis relative to control
[2] = target: Mitogen-activated protein kinase 12 (Homo sapiens) (UniProt P53778); experiment: Inhibition of p38g in human SKCO1 cells at 1 uM after 4 hrs using biotin labeled DLKPGNLAVNEDCELK probe by mass-spectrometric analysis relative to control
[3] = target: Alkyldihydroxyacetonephosphate synthase, peroxisomal (Homo sapiens) (UniProt O00116); experiment: Binding affinity to AGPS in human NCI-H23 cells at 1 uM by mass spectrometry based pull down assay
Outline: (§1)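 NCI-H23 or NCI-H358 cells were grown and lysed. Lysates were incubated overnight at 4 °C with 1 μM biotinylated covalent probe or DMSO, then pulled down on streptavidin beads. Proteins were run on polyacrylamide gels and stained with Coomassie. Bands were excised, digested and identified by mass spectrometry.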

[4] = target: LIM domain kinase 1 (Homo sapiens) (UniProt P53667); experiment: Binding affinity to LIMK1 in human NCI-H23 cells at 1 uM by mass spectrometry based pull down assay
[5] = target: T1, 80S Ribosome (Homo sapiens) (UniProt P08865+P42677+P62753+P15880+P23396+P61247+P62701+P22090+P46782+P62081+P62241+P46781+P46783+P62280+P25398+P62277+P62263+P62841+P62244+P62249+P08708+P62269+P39019+P60866+P63220+P62266+P62847+P62851+P62854+P62979+P62857+P62273+P62861+P39023+P36578+P46777+Q02878+P18124+P62424+P62917+P32969+P27635+P62906+P62913+P30050+P26373+P40429+P50914+P61313+P18621+Q07020+Q02543+P84098+P46778+P35268+P62829+P62750+P83731+P61254+P61353+P46776+P46779+P47914+P62888+P62899+P62910+P49207+P42766+P18077+Q9Y3U8+P83881+P61927+P61513+P63173+P62891+P62945+P05388+P05386); experiment: Binding affinity to RPLP1 in human NCI-H23 cells at 1 uM by mass spectrometry based pull down assay
[6] = target: N-acetyl-D-glucosamine kinase (Homo sapiens) (UniProt Q9UJ70); experiment: Binding affinity to NAGK in human NCI-H23 cells at 1 uM by mass spectrometry based pull down assay
[7] = target: Carbonyl reductase [NADPH] 1 (Homo sapiens) (UniProt P16152); experiment: Binding affinity to CBR1 in human NCI-H23 cells at 1 uM by mass spectrometry based pull down assay
[8] = target: ATP-dependent 6-phosphofructokinase, muscle type (Homo sapiens) (UniProt P08237); experiment: Binding affinity to PFKM in human NCI-H23 cells at 1 uM by mass spectrometry based pull down assay
[9] = target: Inosine-5'-monophosphate dehydrogenase 1 (Homo sapiens) (UniProt P20839); experiment: Binding affinity to IMPDH1 in human NCI-H23 cells at 1 uM by mass spectrometry based pull down assay
[10] = target: DNA mismatch repair protein Msh2 (Homo sapiens) (UniProt P43246); experiment: Binding affinity to MSH2 in human NCI-H23 cells at 1 uM by mass spectrometry based pull down assay
[11] = target: Apoptosis-inducing factor 1, mitochondrial (Homo sapiens) (UniProt O95831); experiment: Binding affinity to AIFM1 in human NCI-H23 cells at 1 uM by mass spectrometry based pull down assay; outline: as §1
[12] = target: Cyclin-G-associated kinase (Homo sapiens) (UniProt O14976); experiment: Binding affinity to GAK in human NCI-H23 cells at 1 uM by mass spectrometry based pull down assay
[13] = target: Inosine-5'-monophosphate dehydrogenase 2 (Homo sapiens) (UniProt P12268); experiment: Binding affinity to IMPDH2 in human NCI-H23 cells at 1 uM by mass spectrometry based pull down assay
[14] = target: Eukaryotic translation initiation factor 6 (Homo sapiens) (UniProt P56537); experiment: Binding affinity to EIF6 in human NCI-H358 cells at 1 uM by mass spectrometry based pull down assay
[15] = target: T1, 80S Ribosome (Homo sapiens); experiment: Binding affinity to RPS26 in human NCI-H358 cells at 1 uM by mass spectrometry based pull down assay
[16] = target: COP9 signalosome complex subunit 8 (Homo sapiens) (UniProt Q99627); experiment: Binding affinity to COPS8 in human NCI-H358 cells at 1 uM by mass spectrometry based pull down assay
[17] = target: DnaJ homolog subfamily B member 6 (Homo sapiens) (UniProt O75190); experiment: Binding affinity to DNAJB6 in human NCI-H358 cells at 1 uM by mass spectrometry based pull down assay
[18] = target: T1, 80S Ribosome (Homo sapiens); experiment: Binding affinity to RPL17 in human NCI-H358 cells at 1 uM by mass spectrometry based pull down assay
[19] = target: Monofunctional C1-tetrahydrofolate synthase, mitochondrial (Homo sapiens) (UniProt Q6UB35); experiment: Binding affinity to MTHFD1L in human NCI-H358 cells at 1 uM by mass spectrometry based pull down assay
[20] = target: Cyclin-dependent kinase 5 (Homo sapiens) (UniProt Q00535); experiment: Binding affinity to CDK5 in human NCI-H358 cells at 1 uM by mass spectrometry based pull down assay
[21] = target: Uracil-DNA glycosylase (Homo sapiens) (UniProt P13051); experiment: Binding affinity to UNG in human NCI-H358 cells at 1 uM by mass spectrometry based pull down assay
[22] = target: Thymidine kinase, cytosolic (Homo sapiens) (UniProt P04183); experiment: Binding affinity to TK1 in human NCI-H358 cells at 1 uM by mass spectrometry based pull down assay
[23] = target: Vesicle-fusing ATPase (Homo sapiens) (UniProt P46459); experiment: Binding affinity to NSF in human NCI-H358 cells at 1 uM by mass spectrometry based pull down assay
[24] = target: Long-chain-fatty-acid--CoA ligase 1 (Homo sapiens) (UniProt P33121); experiment: Binding affinity to ACSL1 in human NCI-H358 cells at 1 uM by mass spectrometry based pull down assay; outline: as §1
[25] = target: ATP-dependent RNA helicase DHX15 (Homo sapiens) (UniProt O43143); experiment: Binding affinity to DHX15 in human NCI-H358 cells at 1 uM by mass spectrometry based pull down assay
[26] = target: Leucine-rich repeat flightless-interacting protein 1 (Homo sapiens) (UniProt Q32MZ4); experiment: Binding affinity to LRRFIP1 in human NCI-H358 cells at 1 uM by mass spectrometry based pull down assay
[27] = target: Macrophage-stimulating protein receptor (Homo sapiens) (UniProt Q04912); experiment: Inhibition of RON in human SKCO1 cells at 1 uM after 4 hrs using biotin labeled IQCAIKSLSR probe by mass-spectrometric analysis relative to control
Chain of Macrophage-stimulating protein receptor (Homo sapiens) (Q04912 25-304 limits assumed): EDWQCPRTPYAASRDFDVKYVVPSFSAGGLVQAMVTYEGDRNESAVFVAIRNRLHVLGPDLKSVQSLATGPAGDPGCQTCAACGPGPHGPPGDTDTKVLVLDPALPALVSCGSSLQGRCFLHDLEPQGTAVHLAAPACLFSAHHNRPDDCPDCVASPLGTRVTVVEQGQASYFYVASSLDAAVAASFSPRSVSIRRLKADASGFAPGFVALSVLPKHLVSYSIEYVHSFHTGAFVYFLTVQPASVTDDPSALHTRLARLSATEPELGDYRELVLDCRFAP
Chain of Macrophage-stimulating protein receptor (Homo sapiens) (Q04912 310-1400 limits assumed): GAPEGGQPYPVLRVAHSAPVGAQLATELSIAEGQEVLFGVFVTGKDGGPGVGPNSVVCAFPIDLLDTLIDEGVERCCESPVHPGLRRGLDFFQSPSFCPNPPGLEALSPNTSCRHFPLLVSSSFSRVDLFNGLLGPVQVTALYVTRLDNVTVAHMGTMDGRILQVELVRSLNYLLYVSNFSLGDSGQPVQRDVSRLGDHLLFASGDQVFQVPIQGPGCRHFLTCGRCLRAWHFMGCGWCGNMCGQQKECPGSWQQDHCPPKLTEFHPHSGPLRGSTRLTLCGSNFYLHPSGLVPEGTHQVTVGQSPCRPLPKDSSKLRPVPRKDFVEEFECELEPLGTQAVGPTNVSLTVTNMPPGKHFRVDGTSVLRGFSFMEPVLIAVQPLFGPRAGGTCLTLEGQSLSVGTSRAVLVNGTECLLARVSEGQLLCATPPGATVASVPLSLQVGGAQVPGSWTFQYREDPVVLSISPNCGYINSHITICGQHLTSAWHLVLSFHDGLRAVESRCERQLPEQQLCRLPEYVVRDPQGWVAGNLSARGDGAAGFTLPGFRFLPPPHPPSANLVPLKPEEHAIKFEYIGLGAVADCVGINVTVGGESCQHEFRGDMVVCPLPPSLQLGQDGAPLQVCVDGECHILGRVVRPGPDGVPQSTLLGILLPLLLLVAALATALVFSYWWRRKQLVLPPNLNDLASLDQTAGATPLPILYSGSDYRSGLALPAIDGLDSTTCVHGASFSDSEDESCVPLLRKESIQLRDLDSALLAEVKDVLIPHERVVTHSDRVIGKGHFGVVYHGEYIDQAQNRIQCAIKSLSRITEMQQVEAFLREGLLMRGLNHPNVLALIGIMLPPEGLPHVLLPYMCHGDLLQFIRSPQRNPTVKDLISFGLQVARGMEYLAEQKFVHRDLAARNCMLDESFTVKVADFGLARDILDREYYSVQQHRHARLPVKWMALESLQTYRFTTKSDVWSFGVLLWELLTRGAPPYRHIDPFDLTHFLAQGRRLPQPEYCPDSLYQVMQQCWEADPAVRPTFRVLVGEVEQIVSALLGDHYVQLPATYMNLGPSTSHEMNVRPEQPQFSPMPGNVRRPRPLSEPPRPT

Chain of ATP-dependent RNA helicase DHX15 (Homo sapiens) (O43143 whole entry): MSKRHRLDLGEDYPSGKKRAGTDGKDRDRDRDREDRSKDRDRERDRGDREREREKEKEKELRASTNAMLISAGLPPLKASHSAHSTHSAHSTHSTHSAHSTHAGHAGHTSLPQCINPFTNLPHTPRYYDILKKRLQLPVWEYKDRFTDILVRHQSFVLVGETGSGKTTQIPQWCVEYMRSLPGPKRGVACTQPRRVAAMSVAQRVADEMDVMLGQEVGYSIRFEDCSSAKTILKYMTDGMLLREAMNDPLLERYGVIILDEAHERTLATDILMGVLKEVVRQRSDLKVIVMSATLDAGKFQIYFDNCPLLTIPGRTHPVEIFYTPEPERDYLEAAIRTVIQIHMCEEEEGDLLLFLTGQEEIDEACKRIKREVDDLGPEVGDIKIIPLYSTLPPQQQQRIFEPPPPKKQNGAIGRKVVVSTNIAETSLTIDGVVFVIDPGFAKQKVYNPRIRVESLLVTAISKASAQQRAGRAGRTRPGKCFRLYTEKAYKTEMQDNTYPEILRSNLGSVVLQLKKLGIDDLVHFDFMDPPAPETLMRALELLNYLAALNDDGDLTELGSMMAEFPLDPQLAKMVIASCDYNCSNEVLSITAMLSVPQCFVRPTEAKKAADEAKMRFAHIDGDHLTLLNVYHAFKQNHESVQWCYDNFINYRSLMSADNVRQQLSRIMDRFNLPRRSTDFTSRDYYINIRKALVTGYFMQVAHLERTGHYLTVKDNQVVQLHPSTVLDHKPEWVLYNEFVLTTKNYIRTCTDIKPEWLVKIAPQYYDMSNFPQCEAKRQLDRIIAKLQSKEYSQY
Chain of Tyrosine-protein kinase Fyn (Homo sapiens) (P06241 2-537 limits assumed): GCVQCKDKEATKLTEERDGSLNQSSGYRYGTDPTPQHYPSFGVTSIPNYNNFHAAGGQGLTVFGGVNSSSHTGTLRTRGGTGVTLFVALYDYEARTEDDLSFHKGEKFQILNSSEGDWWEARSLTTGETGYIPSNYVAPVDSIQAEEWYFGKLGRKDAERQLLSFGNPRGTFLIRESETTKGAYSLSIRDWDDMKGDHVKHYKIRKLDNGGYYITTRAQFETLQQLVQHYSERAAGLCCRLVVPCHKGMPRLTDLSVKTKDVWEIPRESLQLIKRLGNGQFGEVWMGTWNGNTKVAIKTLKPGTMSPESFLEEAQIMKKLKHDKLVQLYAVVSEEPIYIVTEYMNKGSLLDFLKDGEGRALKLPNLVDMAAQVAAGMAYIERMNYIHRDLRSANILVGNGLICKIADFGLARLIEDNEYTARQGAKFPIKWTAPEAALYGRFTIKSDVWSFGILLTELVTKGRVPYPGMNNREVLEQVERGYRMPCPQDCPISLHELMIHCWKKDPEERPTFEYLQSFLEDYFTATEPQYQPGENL
Chain of ATP-dependent 6-phosphofructokinase, muscle type (Homo sapiens) (P08237 whole entry): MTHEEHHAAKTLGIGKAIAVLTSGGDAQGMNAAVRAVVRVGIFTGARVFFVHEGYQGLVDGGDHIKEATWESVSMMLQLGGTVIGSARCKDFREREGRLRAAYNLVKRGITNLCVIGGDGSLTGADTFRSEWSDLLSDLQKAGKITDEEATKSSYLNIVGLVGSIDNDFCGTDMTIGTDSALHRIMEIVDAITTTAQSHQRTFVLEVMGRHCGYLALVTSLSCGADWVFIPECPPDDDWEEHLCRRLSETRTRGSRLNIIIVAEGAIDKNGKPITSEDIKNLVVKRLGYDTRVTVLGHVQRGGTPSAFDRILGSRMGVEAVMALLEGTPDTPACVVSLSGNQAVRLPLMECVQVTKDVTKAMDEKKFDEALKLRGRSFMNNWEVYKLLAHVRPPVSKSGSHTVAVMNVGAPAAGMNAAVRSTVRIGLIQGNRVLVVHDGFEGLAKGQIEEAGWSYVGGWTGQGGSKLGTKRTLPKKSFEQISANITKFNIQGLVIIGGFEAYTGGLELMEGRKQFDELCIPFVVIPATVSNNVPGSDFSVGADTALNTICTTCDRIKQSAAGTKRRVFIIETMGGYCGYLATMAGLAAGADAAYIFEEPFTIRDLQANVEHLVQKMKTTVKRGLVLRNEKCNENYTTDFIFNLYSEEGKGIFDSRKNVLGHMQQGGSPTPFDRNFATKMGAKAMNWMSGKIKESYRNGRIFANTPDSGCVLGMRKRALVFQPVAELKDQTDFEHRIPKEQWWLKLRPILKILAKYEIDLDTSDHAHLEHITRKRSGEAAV
Chain of DnaJ homolog subfamily B member 6 (Homo sapiens) (O75190 whole entry): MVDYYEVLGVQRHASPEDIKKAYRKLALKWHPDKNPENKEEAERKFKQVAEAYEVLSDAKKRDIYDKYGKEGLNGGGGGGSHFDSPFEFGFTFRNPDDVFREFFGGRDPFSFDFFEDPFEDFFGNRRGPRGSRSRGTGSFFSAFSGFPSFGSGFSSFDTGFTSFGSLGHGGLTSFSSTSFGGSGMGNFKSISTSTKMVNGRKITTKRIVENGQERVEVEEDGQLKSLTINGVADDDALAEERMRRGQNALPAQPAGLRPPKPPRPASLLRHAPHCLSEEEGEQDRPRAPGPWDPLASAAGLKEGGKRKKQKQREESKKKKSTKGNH
Chain of Cyclin-dependent kinase 5 (Homo sapiens) (Q00535 whole entry, looked up): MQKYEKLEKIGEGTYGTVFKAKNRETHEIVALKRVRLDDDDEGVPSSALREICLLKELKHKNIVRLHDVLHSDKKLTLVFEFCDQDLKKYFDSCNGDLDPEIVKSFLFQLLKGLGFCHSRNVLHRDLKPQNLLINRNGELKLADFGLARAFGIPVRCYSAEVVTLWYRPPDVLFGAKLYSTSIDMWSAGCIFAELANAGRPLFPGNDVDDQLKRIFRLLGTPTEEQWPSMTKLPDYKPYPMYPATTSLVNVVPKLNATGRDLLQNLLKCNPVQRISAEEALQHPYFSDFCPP
Chain of DNA mismatch repair protein Msh2 (Homo sapiens) (P43246 whole entry): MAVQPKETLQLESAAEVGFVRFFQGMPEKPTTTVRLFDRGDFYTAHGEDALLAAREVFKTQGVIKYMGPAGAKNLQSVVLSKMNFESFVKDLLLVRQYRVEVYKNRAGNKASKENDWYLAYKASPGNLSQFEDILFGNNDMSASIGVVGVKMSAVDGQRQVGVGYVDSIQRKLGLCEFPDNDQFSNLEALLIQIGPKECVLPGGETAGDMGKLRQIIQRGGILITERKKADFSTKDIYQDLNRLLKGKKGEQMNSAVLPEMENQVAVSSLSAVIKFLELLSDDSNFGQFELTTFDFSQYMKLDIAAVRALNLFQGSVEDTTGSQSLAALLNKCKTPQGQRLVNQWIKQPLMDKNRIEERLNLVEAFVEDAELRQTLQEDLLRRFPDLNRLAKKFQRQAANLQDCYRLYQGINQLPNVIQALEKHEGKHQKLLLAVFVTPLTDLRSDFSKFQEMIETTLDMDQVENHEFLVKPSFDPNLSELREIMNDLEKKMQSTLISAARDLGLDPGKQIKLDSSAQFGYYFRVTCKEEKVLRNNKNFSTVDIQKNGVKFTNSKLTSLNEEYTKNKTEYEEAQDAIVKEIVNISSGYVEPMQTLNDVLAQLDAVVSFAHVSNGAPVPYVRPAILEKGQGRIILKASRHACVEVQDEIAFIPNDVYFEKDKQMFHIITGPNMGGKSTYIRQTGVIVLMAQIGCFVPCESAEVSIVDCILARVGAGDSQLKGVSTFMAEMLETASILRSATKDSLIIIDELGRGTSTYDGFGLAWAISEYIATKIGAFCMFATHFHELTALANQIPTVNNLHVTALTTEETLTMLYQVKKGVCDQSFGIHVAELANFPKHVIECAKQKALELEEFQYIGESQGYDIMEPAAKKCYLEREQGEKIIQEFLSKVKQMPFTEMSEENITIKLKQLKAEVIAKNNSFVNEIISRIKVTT

`C=CC(=O)Nc1ccccc1Nc1nc(Nc2ccc(N3CCN(C)CC3)cc2)ncc1Cl` was tested, and the inhibition [1] was 8.3% and the inhibition [2] was -8.5%.
In the case of `C=CC(=O)Nc1ccccc1Nc1nc(Nc2ccc(N3CCN(CCOCCOCCOCCNC(=O)CCCC[C@@H]4SC[C@@H]5NC(=O)N[C@@H]54)CC3)cc2)ncc1Cl`, the Activity [3] is reported as “Active”, the Activity [4] is reported as “Active” and the Activity [5] is reported as “Active”. The Activity [6] was “Active”, the Activity [7] was “Active” and the Activity [8] was “Active”. The Activity [9] was “Active”, the Activity [10] was “Active” and the Activity [11] was “Active”. The Activity [12] was “Active”, the Activity [13] was “Active” and the Activity [14] was “Active”. For the same molecule, the Activity [15] was “Active”, the Activity [16] was “Active” and the Activity [17] was “Active”. The Activity [18] was “Active”, the Activity [19] was “Active” and the Activity [20] was “Active”. The Activity [21] was “Active”, the Activity [22] was “Active” and the Activity [23] was “Active”. For the same molecule, the Activity [24] was “Active”, the Activity [25] was “Active” and the Activity [26] was “Active”.
`C=CC(=O)Nc1ccccc1Oc1nc(Nc2cnn(CCOC)c2)ncc1Cl` showed an inhibition [27] of -4.2%.
